The source of these data is paper PMC6940675 (Molecular Therapy Oncolytics, 2019).

Where no end group is shown, it is not given here.

For series [1], the system named is breast cancer cell line, MCF-7. In words: MTT assay. The format is cell-based. The following applies: MCF-7, 24-h incubation with peptide, triplicate, OD 550 nm. The procedure, abridged: (§1)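 ATCC cells were maintained at 37°C, 5% CO2: U87 and A375 in DMEM with 10% FBS and 1% penicillin/streptomycin, MCF-7 in DMEM with 5% FBS. They were seeded at 5,000 cells/well and grown 24 h. Peptide came from a 10 mM stock diluted in medium; controls got PBS. MTT (5 mg/mL in PBS, pH 7.4) was added for 4 h, then formazan was dissolved in DMSO.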
(Tetrazolium assays rely on reduction of a dye to a coloured formazan, in cell work by metabolically active cells.)

Series [2] has as its system malignant melanoma cell line, A375. The series can be described thus: MTT assay. In kind it is cell-based. The following applies: A375, 24-h incubation with peptide, triplicate, OD 550 nm. In short, it runs like this: as §1
The subject of series [3] is brain glioma cell line, U87. The series can be described thus: MTT assay. The following applies: U87, 24-h incubation with peptide, triplicate, OD 550 nm. In kind it is cell-based. In short, it runs like this: as §1
Series [4] can be described thus: Circular dichroism spectroscopy. In kind it is physicochemical. The following applies: CD, CDNN. In short, it runs like this: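 POPE/POPG (7:3) dried from chloroform under N2 overnight, resuspended in PBS pH 7.4 and extruded through 0.1-μm membranes to form SUVs, used within 6 h. Peptide at 0.5 mM in PBS pH 7.4, alone or with SUVs. Spectra taken at 25°C from 250–190 nm in a 0.1-mm quartz cell, 1-nm steps, 60 nm/min. Each spectrum averaged three scans and was baseline-subtracted. Helix content estimated by CDNN 2.1.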
(CD spectra are sensitive to the conformation of chiral molecules.)

Series [5] deals with MCF 7, A375 and U87 cancer cell lines. The series can be described thus: MTT assay, comparison over three cancer cell lines. The note with it: result in words. In kind it is cell-based. In short, it runs like this:
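Lines used: MCF-7 (DMEM, 5% FBS) and A375 and U87 (DMEM, 10% FBS, penicillin/streptomycin). Seeded at 5,000 cells/well and grown 24 h. Peptides were diluted from 10 mM stock in medium; PBS served as control; triplicates. After 24 h exposure, MTT was added for 4 h at 37°C. Formazan was dissolved in DMSO and OD read at 550 nm.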

Series [6] deals with MCF-10A cells. In words: Apoptosis assay, flow cytometry Annexin V/PI. In kind it is cell-based, human. The following applies: 5 μM, normal breast cell line. In short, it runs like this:
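MCF-10A cells, a normal breast line, grown in DMEM/F12 with 5% horse serum, hydrocortisone, insulin, EGF and cholera toxin. Seeded at 2 × 10^5 cells/mL in 6-well plates and cultured 24 h before peptide exposure; PBS served as negative control. After 1−3 h, cells were washed in cold PBS and set to 1 × 10^6 cells/mL in Annexin-binding buffer. Stained with Alexa Fluor 488 Annexin V plus PI for 10 min at room temperature. Read by flow cytometry, excitation 488 nm, emission 530 and 575 nm.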
Background: In flow cytometry, cells or beads pass a laser one at a time.

A further series has as its system MCF-7 cells. In words: PI and Annexin V staining, fluorescent images. In kind it is cell-based. The following applies: 5 μM, in comparison with AP1-Z1. The procedure, abridged: (§2)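 MCF-7 (DMEM, 5% FBS) or MCF-10A (DMEM/F12 with horse serum, hydrocortisone, insulin, EGF, cholera toxin) seeded at 2 × 10^4 cells/well in 48-well plates and cultured 24 h. Peptide added, with PBS as negative control. After 1−3 h, Alexa Fluor 488 Annexin V (1:250 v/v) and PI (1:1,000 v/v) were added for 30 min at 37°C. Cells were then imaged by fluorescence microscopy.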

Series [7] concerns MCF-10A cells. The series can be described thus: PI and Annexin V staining, fluorescent images. The format is cell-based, human. The note with it: 5.0 μM. In short, it runs like this: as §2
In the next series the test system is HUVECs. In words: Anti-angiogenesis assay. The format is cell-based, human. The following applies: 10.0 μM, 10−12 h, in comparison with the blank control (PBS), one-way ANOVA, Angiogenesis Analyzer for ImageJ. In short, it runs like this:
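HUVECs grown in Medium 200 with low serum growth supplement at 37°C, 5% CO2. Matrigel thawed overnight at 4°C, added to μ-Slide wells and polymerised 30−60 min in a humidified incubator. HUVECs at 1 × 10^5 cells/mL were added and incubated 10−12 h at 37°C, 5% CO2, with a PBS-treated negative control. Tube formation was then imaged by fluorescence microscopy.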

[8] abbreviates: 0.5 mM peptide in 1× PBS buffer pH 7.4, 25°C, average of three scans.

FLFKLIKHAIKGLIKAFK-NH2 [AP1-Z5b]: the IC50 (commonly the concentration at which inhibition is half-maximal) is 1.04 µM in series [1], 2.61 µM in series [2] and 3.12 µM in series [3].

Regarding FLFSLIPHAISGLISAFK-NH2 [AP1-Z1], the IC50 in series [1] was found to be 7.22 µM; in series [2], 9.48 µM; in series [3] it was 10.2 µM.

For FLFSLIKHAIKGLISAFK [AP1-Z3a], the α helix ratio in series [4] (setting [8]) came to 24.28%.

On to FLFKLIPKAIKGLIKAFK [AP1-Z5a], for which the “IC50 relative to the other peptides” value in [5] is reported as “relatively lower”. Moreover, the “apoptosis of MCF-10A cells” value in the series on MCF-10A cells [6] is given as “did not significantly promote the apoptosis”. Also, in the series on MCF-7 cells, the “apoptosis of MCF-7 cells (ANXA5/PI fluorescent images)” value is “significantly induced the apoptosis”. Also, the “apoptosis of MCF-10A cells (ANXA5/PI fluorescent images)” value with MCF-10A cells [7] is reported as “no significant change in the apoptosis”. The “angiogenesis (tube formation of HUVECs)” value in the series on HUVECs is listed as “significantly inhibited angiogenesis”.

As to FLFKLIKKAIKKLIKAFK [AP1-Z7], the α helix ratio is on record as 16.16% in series [4] (setting [8]) and 44.95% in series [4] (0.5 mM peptide in POPE/POPG (7:3) SUVs in 1× PBS, 3:1 lipid:peptide).
